Calb FLC: affects C. albicans growth with fluconazole; C. albicans CaCi-2 (fluconazole-resistant clinical isolate) + fluconazole, Alamar Blue growth, 48 h; 300,000 compounds, 0.57% hits; growth inhibition, % (test concentration not listed);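 active means growth inhibition above about 58% in most replicates, limit read from the data, passing the limit was not always enough; inconclusive means exactly half the replicates above a set limit; inactive means most replicates below a set limit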;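 further: all wells also contain fluconazole at 8 µg/ml as a sub-toxic cotreatment; 0% = median of DMSO wells and 100% = median of geldanamycin control wells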
NALP3 yeast inh: NALP3 inhibition in yeast; inhibition, % at 10 µM; 330,000 compounds, 0.39% hits; Yeast reconstituted NLRP3/ASC/caspase-1, beta-gal luminescence, 24 h;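 active means inhibition of 50% or more; inactive means inhibition below 50%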;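 further: plate controls were induced DMSO wells for no effect and uninduced yeast grown without galactose for full effect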
CSC inhib: blocks cancer stem cells | cancer stem cell-like cells viability, luminescence | inhibition, % at 7.5 µM | 300,000 compounds, 1.1% hits; in the data active means inhibition above about 75%; inconclusive means no clear call, values can overlap the other calls; tested in HMLE shEcad cells
T cruzi inh: blocks replication of Trypanosoma cruzi; T. cruzi beta-gal in NIH3T3, luminescence, 90 h; inhibition, % (concentration not given with the values); 300,000 compounds, 1.4% hits; AID 1885;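 active means mean inhibition across valid replicates above about 55%, limit read from the data; inconclusive means mean below that limit but half or more replicates reach it; inactive means mean below it, under half of replicates reach it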;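 further: signal also drops with host cell toxicity which is not excluded here; 0% = plate median of DMSO wells and 100% = zero luminescence signal; higher percent means less beta-gal luminescence so fewer parasites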
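Test system: β-gal T. cruzi (Tulahuen C4) inside NIH/3T3 cells / Quantity: 5,000 cells/well / Measured by: luminescence from GalScreen with 0.05% NP40, read after 60 min / Medium: DMEM plus 2% FBS / Measure: parasite load inhibition, % / Reagent: Tulahuen C4 trypomastigotes, 5000/well / Schedule: co-culture of at least 90 h after 3 h attachment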
Mdm2-MdmX inh: inhibitors of human Mdm2/MdmX interaction; O15151+Q00987; SaOS-2 split-luciferase Mdm2/MdmX complementation, luminescence; inhibition, % at 8 µM; 330,000 compounds, 3% hits; AID 485346;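 active means inhibition of at least 50% at 8 µM in the primary screen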
Target sequence (O15151 whole entry, looked up): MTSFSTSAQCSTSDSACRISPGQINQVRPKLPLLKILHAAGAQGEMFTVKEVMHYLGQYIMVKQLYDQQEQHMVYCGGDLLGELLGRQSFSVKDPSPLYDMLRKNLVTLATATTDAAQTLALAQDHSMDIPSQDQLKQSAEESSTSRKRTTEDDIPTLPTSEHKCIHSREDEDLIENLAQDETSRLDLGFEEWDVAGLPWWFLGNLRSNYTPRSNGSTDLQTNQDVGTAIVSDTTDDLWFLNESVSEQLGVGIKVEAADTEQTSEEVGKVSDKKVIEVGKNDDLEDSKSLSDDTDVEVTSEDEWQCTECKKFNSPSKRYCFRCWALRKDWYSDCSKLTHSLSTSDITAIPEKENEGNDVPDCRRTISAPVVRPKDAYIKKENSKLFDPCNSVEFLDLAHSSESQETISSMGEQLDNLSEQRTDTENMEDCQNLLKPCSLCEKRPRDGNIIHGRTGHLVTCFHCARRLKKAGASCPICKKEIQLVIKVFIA
Target sequence (Q00987 whole entry, looked up): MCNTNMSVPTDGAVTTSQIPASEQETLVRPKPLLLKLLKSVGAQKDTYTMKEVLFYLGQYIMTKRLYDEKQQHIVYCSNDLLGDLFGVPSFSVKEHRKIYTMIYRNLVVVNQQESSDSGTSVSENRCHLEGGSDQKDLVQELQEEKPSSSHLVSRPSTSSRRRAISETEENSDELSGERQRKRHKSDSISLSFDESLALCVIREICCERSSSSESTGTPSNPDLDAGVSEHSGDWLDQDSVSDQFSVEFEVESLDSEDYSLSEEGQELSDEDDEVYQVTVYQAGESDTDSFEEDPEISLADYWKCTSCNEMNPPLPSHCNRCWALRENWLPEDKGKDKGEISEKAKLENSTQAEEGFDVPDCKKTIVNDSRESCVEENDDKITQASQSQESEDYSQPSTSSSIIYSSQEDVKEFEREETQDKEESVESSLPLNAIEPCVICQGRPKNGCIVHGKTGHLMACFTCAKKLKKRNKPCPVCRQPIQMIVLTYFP
Beta cell apopt: beta cell apoptosis inhibition. INS-1E cytokine-induced death, ATP luminescence, 48 h; percent of positive-control rescue, neutral wells zero. 300,000 compounds, 0.8% hits. protection from apoptosis, % (concentration not given with the values). AID 435005;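 active means Every replicate reaches about 75%, or at least half do and their mean reaches it too, limit read from the data; inconclusive means At least half of replicates reach the limit but their mean does not; inactive means Under half of replicates reach the limit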;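 further: 0% = cytokine-treated negative control wells and 100% = positive control rescue; higher means more ATP so stronger rescue from cytokine killing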
Mdm2-MdmX conf: human Mdm2/MdmX binding inhibition, confirmed. shares compounds with Mdm2-MdmX inh. luminescent assay. inhibition, % at 8 µM. 10,000 compounds, 55% hits; in the data active means inhibition above about 40%
FLuc counter: inhibits full-length luciferase, flagging false Mdm2/MdmX hits. shares compounds with Mdm2-MdmX inh. SaOS-2 full-length luciferase counterscreen, luminescence. inhibition, % at 8 µM. 6,200 compounds, 77% hits;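 active means mean inhibition at 8 µM reaching about 37%, which flags the compound as non-specific, limit read from the data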;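 further: p53-null SaOS-2 cells with luciferase driven by a doxycycline-inducible promoter; compound on cells about two nights before reading with doxycycline added after day one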
Active calls of the source: *; ? = inconclusive; nt = no result given. Only some compounds are listed: those with a hit (about 5.3% of all), similar ones and a draw of the others.

SMILES	Calb FLC	NALP3 yeast inh	CSC inhib	T cruzi inh	Mdm2-MdmX inh	Beta cell apopt	Mdm2-MdmX conf	FLuc counter
COc1ccccc1NC(=O)CN1CCN(C2c3ccccc3-c3ccccc32)CC1	0	29	60	42	38	4	nt	nt
Cc1c(NC(=O)Nc2ccc(Cl)cc2Cl)c(=O)n(-c2ccccc2)n1C	-2	3	-4	-4	-19	-2	nt	nt
Clc1cccc2c1Sc1ccccc1CC2N1CCNCC1 (centres undefined)	nt	13	-6	26	66*	5	73*	47*
O=C1/C(=C/c2ccccc2)SC(=S)N1CCCC(=O)N1CCCCC1CCO (centres undefined)	2	9	15	-1	85*	-59	57*	37*
COc1cc(/C=C2/C(=O)NN(c3ccc(C)c(Cl)c3)C2=O)cc([N+](=O)[O-])c1O	-14	-25	2	-4	-9	-1	nt	nt
COC(=O)C1=CN(Cc2ccc(F)cc2)C=C(C(=O)OC)C1c1ccc(O)c(OC)c1	-1	12	-12	3	13	-2	nt	nt
CC1(C)O[C@H]2OC([C@H](O)CON3C(=O)c4ccccc4C3=O)[C@H](O)[C@H]2O1 (some centres undefined)	nt	11	-5	nt	14	-4	nt	nt
COc1ccc(CN2CCc3c([nH]c4ccccc34)C2)cc1Br	2	20	50	27	69*	-8	25	nt
Cc1cc(C)n(Cc2ccc(NC(=O)c3nn(C)cc3[N+](=O)[O-])cc2)n1	-8	7	45	-1	71*	-64	52*	59*
CCOc1ccc(C2C(C#N)=C(N)Oc3n[nH]c(C)c32)cc1OC(=O)C1CC1 (centres undefined)	9	-6	0	-8	9	-2	nt	nt
CCCCCc1ccc(OCCCC[n+]2cccc(C)c2)c(CCCCC)c1	106*	1	109*	52	83*	111*	90*	60*
CCCC(=O)NC(c1ccc(Cl)cc1)c1ccc2cccnc2c1O (centres undefined)	108*	12	106*	65*	78*	113*	84*	57*
COc1ccc(N2CCN(C(=O)CC(NC(N)=O)c3cccc(Oc4ccccc4)c3)CC2)cc1 (centres undefined)	3	0	-11	3	6	-3	nt	nt
Cc1cccc(C(=O)NC(C(=O)Nc2nc(-c3ccccn3)cs2)C(C)C)c1 (centres undefined)	22	-12	40	82*	74*	38	57*	31
Cc1c(C#N)c(O)n(CCO)c(=O)c1N=Nc1ccc2c(c1)COC2=O	-3	25	-5	10	91*	14	19	nt
CC(=O)NC(c1ccc(Cl)cc1Cl)c1ccc2cccnc2c1O (centres undefined)	-1	26	-18	62*	68*	-6	87*	54*
COc1ccc2cc(C3CC(c4cccs4)=NN3C(C)=O)c(Cl)nc2c1 (centres undefined)	-5	22	10	5	55*	-3	3	nt
Cc1ccc(Nc2nc(-c3c(C)nc4ccccn34)cs2)cc1	50	20	nt	39	89*	nt	73*	81*
COc1ccc(C)cc1S(=O)(=O)N(CC(=O)Nc1cccc([N+](=O)[O-])c1)c1ccccc1	4	12	-5	12	14	13	nt	nt
Cn1ccc(NC(=O)c2ccc(Cl)cc2Cl)n1	nt	7	-6	nt	-30	4	nt	nt
CC(=O)NC(c1ccc2ccccc2c1)c1ccc2cccnc2c1O (centres undefined)	-4	35	102*	61*	86*	nt	90*	22
Cc1nc(SCc2nc3ccccc3[nH]2)c2oc3cc(Br)ccc3c2n1	nt	37	15	nt	65*	1	12	nt
COc1cc(/C=C/[N+](=O)[O-])ccc1OC(=O)c1cc2ccccc2oc1=O	-11	38	51	-19	51*	18	3	nt
O=S(=O)(NCc1ccccc1)c1ccc(-c2cnc(C3CC3)o2)cc1	-4	-9	51	0	26	8	nt	nt
COc1cccc(-n2sc3c(c2=S)-c2cc(OC)ccc2NC3(C)C)c1	1	12	-15	46	51*	1	39	76*
SMILES	Calb FLC	NALP3 yeast inh	CSC inhib	T cruzi inh	Mdm2-MdmX inh	Beta cell apopt	Mdm2-MdmX conf	FLuc counter
CCc1nc(N)c(C#N)c(-c2ccncc2)c1C	-4	10	-13	-7	26	-3	nt	nt
COc1cc(C(C)=O)ccc1OCC(=O)NCC(c1ccc(F)cc1)N1CCOCC1 (centres undefined)	nt	2	-14	nt	0	-6	nt	nt
Cc1ccc(C(=O)N2CCC(C(=O)Nc3cccc([N+](=O)[O-])c3)CC2)cc1	3	8	-7	-8	24	4	nt	nt
Clc1ccc(Cn2ncc3c(NCc4ccccc4)ncnc32)c(Cl)c1	-11	20	77*	8	69*	-11	69*	39*
COc1ccc(/C=C2/SC(=S)N(CCCC(=O)N3CCN(C)CC3)C2=O)cc1	0	22	3	15	55*	5	34	32
CC(=O)n1c(C=Nc2ccc(Cl)cc2)c(O)c2ccccc21	-1	-3	18	9	-2	6	nt	nt
CSc1nc(C2CC2)cc(-c2cccs2)c1C#N	3	16	6	22	88*	9	79*	79*
COc1cc2c(cc1OC)C(C)N(CC(=O)Nc1ccc(S(=O)(=O)N3CCCC3)cc1)CC2 (centres undefined)	-3	8	6	8	23	-5	nt	nt
Cn1c(=O)c2ncn(CC(=O)Nc3ccc(N4CCOCC4)cc3)c2n(C)c1=O	7	13	-5	-7	-17	-1	nt	nt
O=C(Nc1nc2ccccc2s1)c1cc(-c2ccco2)nc2ccccc12	-2	21	nt	7	66*	-3	45*	55*
Cc1ccc(C(=O)OCn2ncc(Cl)c(Cl)c2=O)cc1	114*	4	nt	50	90*	101*	100*	1
COc1cccc(/C=N/N2CCN(Cc3ccccc3)CC2)c1O	-8	3	-5	-2	14	-4	nt	nt
Cc1ccc(-n2c(SCC(=O)N/N=C/c3ccccc3OCC(=O)O)nc3ccccc3c2=O)cc1	4	-12	-18	-6	13	-8	nt	nt
Cc1ccc(CN=c2c([N+](=O)[O-])nn(-c3ccc4c(c3)OCCO4)n2O)cc1	?	39	0	32	-148	-7	nt	nt
COc1ccc(Oc2cc(C)nc(Cl)n2)nn1	3	23	4	-6	8	-5	nt	nt
C#CCOCCOCCOCCNc1nc(N2CCN(C(=O)CCCCCCCCCCNC(=O)[C@H](CCCCN)n3cc(CCO)nn3)CC2)nc(N2CCN(C(=O)CCCCCCCCCCNC(=O)[C@@H]([C@H](C)O)n3cc(C)nn3)CC2)n1	nt	9	-1	nt	0	-5	nt	nt

Bioassay records as filed in PubChem.
